Source: PubChem (several laboratories)
Most compounds without a hit are left out; they make up all but 4.1% or so of the library.
SMARCA2 activ: SMARCA2 function activation, primary screen. MG213 cells, MMTV-luciferase reporter, dexamethasone, overnight. activation, % at 9.1 µM. 1% of 370,000 active. AID 652017; in the data active = activation above about 7.8%
AHR activator: activators of human aryl hydrocarbon receptor. AHR-responsive luciferase reporter cells, luminescence. P35869. activation, % at 5 µM. AID 2796. 2.5% of 320,000 active; in the data active = activation above about 47%
Target sequence (P35869 whole entry, looked up): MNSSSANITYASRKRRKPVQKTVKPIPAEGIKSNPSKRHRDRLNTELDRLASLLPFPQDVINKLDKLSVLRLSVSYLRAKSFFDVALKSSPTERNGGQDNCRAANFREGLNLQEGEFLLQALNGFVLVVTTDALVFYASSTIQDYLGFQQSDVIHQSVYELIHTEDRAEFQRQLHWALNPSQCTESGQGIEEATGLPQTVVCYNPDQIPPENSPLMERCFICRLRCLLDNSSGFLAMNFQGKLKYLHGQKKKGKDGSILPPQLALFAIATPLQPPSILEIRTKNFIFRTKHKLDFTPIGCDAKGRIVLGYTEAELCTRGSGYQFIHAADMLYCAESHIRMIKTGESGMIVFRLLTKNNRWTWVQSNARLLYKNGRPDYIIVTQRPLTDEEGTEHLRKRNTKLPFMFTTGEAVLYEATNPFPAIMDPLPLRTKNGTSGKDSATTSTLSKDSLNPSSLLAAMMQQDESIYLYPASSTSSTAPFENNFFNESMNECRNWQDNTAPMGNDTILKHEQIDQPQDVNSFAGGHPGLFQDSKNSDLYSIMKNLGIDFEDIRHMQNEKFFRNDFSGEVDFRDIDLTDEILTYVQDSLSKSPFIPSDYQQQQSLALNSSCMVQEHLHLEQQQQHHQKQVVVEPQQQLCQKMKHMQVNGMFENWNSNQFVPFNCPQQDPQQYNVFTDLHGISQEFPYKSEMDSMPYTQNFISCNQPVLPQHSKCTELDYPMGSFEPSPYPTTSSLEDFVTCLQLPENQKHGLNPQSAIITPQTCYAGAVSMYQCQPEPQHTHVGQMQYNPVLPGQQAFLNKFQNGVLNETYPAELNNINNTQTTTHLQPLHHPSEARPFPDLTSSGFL
TbMetRS inhib: blocks T. brucei methionyl-tRNA synthetase activity. purified T. brucei MetRS, ATP depletion, Kinase-Glo luminescence. inhibition, % at 11.9 µM. 0.4% of 360,000 active. AID 624268;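 active = inhibition above a per-plate cutoff of the control wells' mean inhibition plus 3 SD, cut at about 5.5% in these data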
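Dosing: 11.9 µM compound single dose, 0.9% DMSO; Assay system: purified T. brucei MetRS enzyme; Measured by: Kinase-Glo luciferase luminescence reporting remaining unconsumed ATP; Schedule: 15 min plus 2 h at 25 °C.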
Efflux pump mplx: blocks antifungal efflux pumps in multiplex yeast assay; AID 485275; 0.44% of 330,000 active; S. cerevisiae Candida pump triplex, Nile Red efflux; inhibition, % at 10 µM;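 active = plate passing quality check with inhibition over a set limit, or well fluorescence over plate mean plus 4 SD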;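 also: Nile Red retained in pooled yeast measured as flow cytometry median fluorescence; higher means more Nile Red kept so more efflux inhibition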
H9c2 TAG inh: reduces triacylglycerol accumulation in H9c2 cells. Nile Red lipid (TAG) fluorescence; cells loaded with 200 µM oleic acid. inhibition, % at 12.5 µM. 0.66% of 230,000 active;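 active = pattern-corrected inhibition of lipid staining of at least 50% with the nuclear-stain viability signal not falling by more than 50%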
SMARCA2 act conf: confirmation of SMARCA2 (BRM) function activators; shares compounds with SMARCA2 activ; MG213 cells, MMTV-luciferase with dexamethasone, luminescence, overnight; MG213 cells expressing E1A, Rb sequestered; DMSO wells 0%, reference activator 100%; activation, % at 9.1 µM; 30% of 3,500 active; AID 652260;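 active = activation above its plate's cutoff, the mean activation of tested wells plus 3 SD, cut at about 7.9% in these data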
GAL4-VP16 Luc: GAL4-VP16 reporter activation counter-screen. activation, % at 9.1 µM. shares compounds with SMARCA2 activ. 41% of 3,500 active. AID 686939. HEK293 GAL4-VP16 pG5luc reporter, luciferase luminescence; scaled: DMSO wells 0%, SAHA wells 100%;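 active = activation above the solvent-only control well mean plus 3 SD, averaged across control plates, cut at about 5.2% in these data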
Hits are given with their value; n = inactive; x = no result given; ! = a repeat was not active.

SMILES	SMARCA2 activ	AHR activator	TbMetRS inhib	Efflux pump mplx	H9c2 TAG inh	SMARCA2 act conf	GAL4-VP16 Luc
CCN(C1CCCCC1)S(=O)(=O)c1ccc(-n2cnnn2)c(C)c1	9.3	n	n	n	x	n	n
CCN(CC)c1ccc(NC(=O)/C=C\c2ccccc2Cl)cc1	n	n	n	n	x	x	x
Cc1ccc(-c2nnc(/C=C/c3ccccc3)o2)cc1	9.1	n	n	n	n	n	10.1
CCOC(=O)N1CCN(C(=O)C[C@H]2C[C@@]3(C(=O)OC)C(=C[C@H](C4CCCC4)O[C@@H]3C)N(CCc3ccc(OC)c(OC)c3)C2=O)CC1	n	x	x	x	x	x	x
O=[N+]([O-])c1nn(-c2cccc(Cl)c2)n(O)c1=NCc1cccnc1	n	n	n	n	x	x	x
COC(=O)[C@]12C[C@H](CC(=O)NCc3cccs3)C(=O)N(Cc3ccccc3)C1=C[C@H](C(C)C)O[C@@H]2C1CC1	n	x	x	x	x	x	x
O=C(CN1C(=O)/C(=C\C=C\c2ccccc2)SC1=S)Nc1ccc(F)cc1	n	n	n	n	x	x	x
c1coc(-c2nnc(-c3ccc4c(c3)OCO4)o2)c1	10.0	x	x	x	x	8.4	10.6
COc1ccc(-n2c(C)c3c(OC)cccc(=O)c3c2C)cc1	10.9	n	n	n	x	n	n
COC(=O)c1cc(OC)c(OC)cc1NCC(=O)Nc1ccc(C)cc1	n	n	n	n	x	x	x
Oc1[nH]c(N=C2N=c3ccccc3=N2)c2ccccc12	14	58	n	n	x	n	37
COc1cc2c(cc1NC(=O)c1ccco1)CCCC2	10	n	n	n	x	7.9	11
CCOC(=O)/C=C(\C)N1N=C(c2ccccc2)CC1c1ccccc1 (stereo not drawn)	8.3	n	n	n	n	n	9.2
Cc1nc2ccc(Cl)cc2nc(C)/c1=N\O	8.1	58	n	n	n	9.7	8.7
CCOC(=O)c1c(C)[nH]c(N=Nc2ccc(OC)cc2)c1C	9.3	n	n	n	n	n	7.7
N#CCC[C@@H]1CC[C@]2(CCCN(Cc3ccc(Cl)cc3)C2)O1	n	x	x	x	x	x	x
CCOC(=O)C1=C(C)NC(=O)C(C#N)C1c1ccncc1 (stereo not drawn)	9.8	n	n	n	x	n	n
COc1cc(Cl)c(CNC[C@H]2O[C@@H](n3ccc(=O)[nH]c3=O)[C@H](O)[C@@H]2O)c(Cl)c1O	10	x	n	x	n	n	n
CNc1nc(C)nc(-c2ccccc2O)n1	8.7	n	n	n	n	n	5.1
COc1ccccc1N1CCN(C(=O)c2ccc(-c3nc4ccccc4s3)o2)CC1	n	n	n	n	n	x	x
CNC(=S)N/N=C(\C)c1ccc(-n2ccnc2)cc1	n	n	n	n	n	x	x
N#Cc1ccc(OC[C@@H](O)CN2CCC(C(O)(c3ccccc3)c3ccccc3)CC2)cc1	n	x	x	x	x	x	x
O=C(Cc1cccs1)Nc1ccc(-c2nc3ccccc3[nH]2)cc1	8.8	n	n	n	n	n	13
CC(C)[C@H](NC(=O)C1CCCC1)C(=O)N1CCC[C@H]1C(=O)NCCc1ccccc1Cl	n	x	x	x	x	x	x
CC(C)C[C@@H](CN)NC(=O)c1nc[nH]c1C(=O)N[C@@H](Cc1c[nH]c2ccccc12)C(=O)CNC[C@H](C)NC(=O)c1nc[nH]c1C(=O)N[C@@H](CC(=O)O)C(=O)O	n	x	n	x	n	x	x
SMILES	SMARCA2 activ	AHR activator	TbMetRS inhib	Efflux pump mplx	H9c2 TAG inh	SMARCA2 act conf	GAL4-VP16 Luc
CCCN1CCC(=NNC(=O)c2ccc(Br)o2)CC1	n	n	n	n	x	x	x
COc1ccc(C=C2C(=O)OC(C)(C)OC2=O)cc1OC	n	n	n	n	x	x	x
COC(=O)C1=C(C)N(Cc2ccccc2C(F)(F)F)C(=NCc2cccc(C(F)(F)F)c2)NC1c1ccc(C(F)(F)F)cc1 (stereo not drawn)	10	x	x	x	x	n	n
Cc1cccc(-c2noc(CCc3ccccc3)n2)c1	10.9	n	n	n	n	n	6.7
CCc1cccc(N=c2c([N+](=O)[O-])nn(-c3ccc(Cl)cc3)n2O)c1	n	n	n	n	x	x	x
C=CCN1C(=O)[C@@H](CC(=O)NCCCC)[C@]2(C(=O)OC)CCCCC=C12	n	x	x	x	x	x	x
CCn1c2ccccc2c2cc(NC(=O)CNCc3ccccc3OC)ccc21	n	n	n	n	x	x	x
Cc1ccc(OCc2nc3ccccc3[nH]2)cc1	14	n	n	n	x	10	8.2
CSc1nsc(SCC(=O)Nc2ccc(C(C)=O)cc2)n1	13.1	n	n	n	x	n	10.3
Cc1cccc(NC(=S)NC2CC3CCCC(C2)N3Cc2ccco2)c1 (stereo not drawn)	n	n	n	n	n	x	x
Fc1cc(F)c2nc(N3CCCC3)sc2c1	8.4	n	n	n	n	n	n
O=C(OCC(=O)N1CCN(S(=O)(=O)c2ccc(Cl)cc2)CC1)c1ccc([N+](=O)[O-])o1	8.9	n	n	n	n	n	n
CC(=O)c1ccc(NC(=S)NCCc2cccc(Cl)c2)cc1	8.0	n	n	n	n	n	11
CCOC(=O)[C@]12CCCC3=C1N(CCC3)C(=O)[C@@H](CC(=O)NCCc1ccccc1OC)C2	n	x	x	x	x	x	x
COC(=O)[C@]12C[C@H](CC(=O)NCc3ccc(OC)c(OC)c3)C(=O)N(Cc3ccco3)C1=C[C@H](COCc1ccccc1)O[C@@H]2C	n	x	x	x	x	x	x
CCn1c(C)nc2cc(C(=O)NNS(=O)(=O)c3c(C)c(C)cc(C)c3C)ccc21	12	n	n	n	x	n	n
Cc1nc(NC(=O)c2ccc3c(c2)OCO3)ccc1Br	8.6	n	n	n	n	n	14
O=C(/C=C/c1ccccc1[N+](=O)[O-])NCc1ccc(Cl)cc1	n	n	n	n	n	x	x
Cc1ccc(NC(=S)NC2CC3CCCC(C2)N3Cc2ccco2)cc1 (stereo not drawn)	10	n	n	n	n	n	n
O=C(Cc1cn(Cc2ccccc2)c2ccccc12)Nc1ccc(Nc2cccnc2)cc1	n	x	x	x	x	x	x
COc1ccc(-n2c(SCC(=O)Nc3ccc4c(c3)OCO4)nc3sc4c(c3c2=O)CCCC4)cc1	n	x	x	x	x	x	x
Cc1cc(C(F)(F)F)cc(NNC(=O)NC(=O)c2ccccc2Cl)n1	n	n	n	n	n	x	x
COC(=O)[C@H](C)NC(=O)C(Cc1ccc2c(c1)OCO2)NC(C)=O (stereo partly drawn)	n	x	x	x	x	x	x
COc1ccc(CNS(=O)(=O)/C=C/c2ccc(F)cc2CNC(=O)OC(C)(C)C)cc1	n	x	x	x	x	x	x
O=C(Nc1cccnc1)c1cccc([N+](=O)[O-])c1	n	n	n	n	x	x	x
SMILES	SMARCA2 activ	AHR activator	TbMetRS inhib	Efflux pump mplx	H9c2 TAG inh	SMARCA2 act conf	GAL4-VP16 Luc
CC(C)C[C@H]1CN([C@@H](Cc2ccc(O)cc2)CN2CCCC2CN2C(=S)NC[C@@H]2Cc2ccccc2)C(=S)N1CC1CCCCC1 (stereo partly drawn)	8.0	x	n	x	x	n	n
COc1ccc(NC(=O)N2CCc3ccccc3C2)cc1	n	x	n	n	n	x	x
NC(=O)c1ncn2c(=O)n(CCCl)nnc12	n	x	x	x	x	x	x
COc1ccc(C2=NN(C(=O)c3ccco3)C(c3cccs3)C2)cc1OC (stereo not drawn)	12	x	n	x	n	18	n
CCOC(=O)c1nn(-c2ccc(Cl)cc2)c2nnc(Cc3ccccc3)c(=O)n12	12	n	n	n	x	n	n
CCOCCCNC(=O)C(c1ccccc1)N(Cc1cccs1)C(=O)CNC(=O)c1ccccc1 (stereo not drawn)	8.7	n	n	n	x	n	n
COC(=O)c1ccc(NC(=O)c2ccc3nccnc3c2)cc1	n	n	n	n	x	x	x
O=C(Cn1cncn1)c1ccc(Cl)cc1	n	n	n	n	x	x	x
CC1CCN(C(=O)c2ncn3c2C(=O)N[C@H](C)C3)CC1	n	x	x	x	x	x	x
CCN(CC)c1ccc(NC(=O)c2ccc3c(c2)OCO3)cc1	10	n	n	n	x	n	11
Oc1ccc(-c2nc3ccccc3s2)c(O)c1	13.6	n	n	n	n	n	10.3
